High-throughput results deposited in PubChem by several laboratories.
Sampled rows, rich in hits. Any-hit rate of the full collection: about 4.3%.
MC4R ag barr – activates human MC4R beta-arrestin recruitment; P32245; activation, % at 8.9 µM; hit rate 0.98% among 360,000; AID 540308; U2OS MC4R beta-arrestin complementation, luminescence; percent of melanotan II response, DMSO zero;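 active = activation above a per-plate cutoff, the mean activation of sample wells on that plate plus 3 SD, cut at about 8% in these data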
Target sequence (P32245 whole entry, looked up): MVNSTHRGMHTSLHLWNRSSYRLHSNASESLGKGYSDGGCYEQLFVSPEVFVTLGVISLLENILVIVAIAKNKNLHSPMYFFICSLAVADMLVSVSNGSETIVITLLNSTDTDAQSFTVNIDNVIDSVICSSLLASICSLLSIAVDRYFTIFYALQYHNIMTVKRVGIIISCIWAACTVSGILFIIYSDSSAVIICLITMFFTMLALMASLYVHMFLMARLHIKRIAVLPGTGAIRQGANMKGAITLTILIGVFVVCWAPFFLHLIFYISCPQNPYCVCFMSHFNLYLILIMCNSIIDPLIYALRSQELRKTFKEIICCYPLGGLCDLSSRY
TAAR1 ag – human TAAR1 agonism; activation, % at 3 µM; Q96RJ0; hit rate 0.99% among 360,000; CHO RD-HGA16 TAAR1, Fluo-8 calcium fluorescence; vehicle wells 0%, saturating PEA agonist 100%; AID 624467;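 active = activation above the mean activation of all test compounds in the run plus 3 SD, cut at about 38% in these data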
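Signal – calcium-sensitive Fluo-8 signal, excitation 470-495, emission 515-575 nm · System – RD-HGA16 (CHO) cells co-expressing Gα16 and hTAAR1 · Incubation – 17-24 h seeding, 75 min 37 °C dye, 30 min RT · Compound dosing – 3 µM single concentration · Repeats – no replicates (n 1)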
TAAR1 antag – antagonists of human TAAR1. Q96RJ0. CHO RD-HGA16 TAAR1, Fluo-8 calcium fluorescence, antagonist. inhibition, % at 3 µM. hit rate 1.5% among 360,000;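 active = inhibition above a per-plate cutoff, the mean inhibition of test compounds on that plate plus 3 SD, cut at about 49% in these data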;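 note: 0% = DMSO plus EC80 beta-PEA response and 100% = DMSO alone without agonist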
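Test system: RD-HGA16 CHO cells with stable hTAAR1 and Gα16 / Probe or stimulus: EC80 β-phenethylamine stimulus / Times: seeding 17-24 h prior, 75-min 37 °C, 30-min RT dye loading / Detection: Fluo-8 calcium-sensitive fluorescence / Read-out basis: % inhibition scaled between DMSO and EC80 PEA controls / Repeats: singlicate, one well per test compound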
MC4R antag cAMP – antagonists of human melanocortin 4 receptor (MC4R) | AID 540295 | hit rate 0.48% among 360,000 | inhibition, % at 6.5 µM | MC4R-expressing cells, MTII-stimulated cAMP, LANCE TR-FRET | P32245;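 active = inhibition above its plate's cutoff, the mean of tested wells on that plate plus 3 SD, cut at about 29% in these data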;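 note: 0% = Melanotan II alone and 100% = Melanotan II plus saturating MCL0020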
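Assay system: U2OS cells stably expressing human melanocortin 4 receptor (MC4R) / Dosing: 6.5 µM / Timing: compound 30 min, challenge 1 h, detection 1 h / Measured by: Eu-cAMP/anti-cAMP TR-FRET, emission 671 nm / Replicates: singlicate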
Beta2AR agonist – agonists of human beta-2 adrenergic receptor inducing internalization; Am2.2-beta2AR cells, FAP receptor internalization, flow cytometry; response, % (no concentration beside the values); hit rate 0.43% among 340,000; AID 504454;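 active = response above a set limit, near 3 SD of response in nonfluorescent compounds, cut at about 42% in these data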
Target sequence (P07550 whole entry, looked up): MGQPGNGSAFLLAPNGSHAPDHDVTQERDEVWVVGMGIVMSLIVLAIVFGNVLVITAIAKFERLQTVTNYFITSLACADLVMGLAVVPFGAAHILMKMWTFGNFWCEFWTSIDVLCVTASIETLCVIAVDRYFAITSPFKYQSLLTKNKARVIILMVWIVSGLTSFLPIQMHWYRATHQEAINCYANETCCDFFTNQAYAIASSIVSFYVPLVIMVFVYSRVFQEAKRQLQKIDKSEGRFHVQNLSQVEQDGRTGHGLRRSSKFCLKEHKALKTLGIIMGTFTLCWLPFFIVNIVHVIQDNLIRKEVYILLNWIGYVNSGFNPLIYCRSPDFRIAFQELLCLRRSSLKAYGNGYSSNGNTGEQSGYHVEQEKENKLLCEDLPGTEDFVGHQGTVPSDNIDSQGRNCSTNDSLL
HTR2A ag – agonists of mouse serotonin 5-HT2A receptor (HTR2A); P35363; CHO-K1 mHTR2A beta-arrestin complementation, luminescence; percent of 30 µM serotonin response; activation, % at 7.6 µM; hit rate 0.66% among 360,000;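 active = activation above a run cutoff, the mean activation of all tested compounds plus 3 SD, cut at about 14% in these data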;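 note: 0% = plate median of compound wells and 100% = 30 µM serotonin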
nonsel antag count – nonselective antagonism, TAAR1 counter-screen | counterscreen cell line, calcium fluorescence, antagonist mode | shares compounds with TAAR1 antag | inhibition, % at 3 µM | hit rate 77% among 2,400; in the data active = inhibition above about 22%;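 note: CHO-Ga16 host cells stimulated with ATP at an EC80 level; 0% = agonist EC80 plus vehicle and 100% = vehicle without agonist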
TAAR1 ant conf – human TAAR1 antagonism, confirmed | shares compounds with TAAR1 antag | TAAR1-expressing cells, fluorescence antagonist read-out | inhibition, % at 3 µM | hit rate 40% among 2,400 | AID 651785; in the data active = inhibition above about 49%;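 note: CHO-Ga16 host cells challenged with agonist PEA near its EC80; 0% = agonist at EC80 plus vehicle and 100% = vehicle with no agonist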
Ga16 ag counter – counter-screen for TAAR1 antagonists: nonselective Ga16 agonists. shares compounds with TAAR1 antag. Ga16-expressing cells, calcium fluorescence, agonist counterscreen. activation, % at 3 µM. hit rate 18% among 2,400. AID 651953; in the data active = activation above about 12%;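 note: 0% = vehicle wells and 100% = saturating stimulus response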
TAAR1 ag count – TAAR1 agonism, antagonist counter-screen; shares compounds with TAAR1 antag; hTAAR1 cell line, fluorescence activation, agonist mode; activation, % at 3 µM; hit rate 2% among 2,400; in the data active = activation above about 37%;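 note: CHO cells stably expressing TAAR1 with calcium dye readout; 0% = DMSO vehicle and 100% = full agonist response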
* hit, by the source's call; / = no result shown.

SMILES | MC4R ag barr | TAAR1 ag | TAAR1 antag | MC4R antag cAMP | Beta2AR agonist | HTR2A ag | nonsel antag count | TAAR1 ant conf | Ga16 ag counter | TAAR1 ag count
CCCCc1c(-c2ccccc2OC)ncn1Cc1ccccc1C | / | 4 | 16 | / | / | / | / | / | / | /
CCN(CC)S(=O)(=O)c1ccc(/C=C/C(=O)Nc2cccc(F)c2)cc1 | 1 | 10 | 58* | 7 | 12 | -6 | 39* | 62* | 10 | 7
NC(=O)c1nsc(C(=O)N(c2ccccc2)C(C(=O)NCC2CCCO2)c2ccc(F)cc2)c1N (configuration not stated) | 0 | 14 | 51* | 15 | 3 | -5 | 20 | 39 | 9 | 13
N#Cc1cc(-c2ccccc2)oc1NC(=O)c1ccco1 | -1 | 0 | 15 | 8 | -14 | -4 | / | / | / | /
O=C(C[C@H]1CC[C@@H](NC(=O)Nc2ccc3c(c2)OCO3)[C@@H](CO)O1)NCc1ccccc1 | / | 3 | -11 | / | / | -5 | / | / | / | /
COc1ccccc1N1CCN(C(=O)c2cccc(C(=O)N3CCN(c4ccccc4OC)CC3)c2)CC1 | 2 | 17 | 54* | 2 | 12 | 2 | 27* | 49* | 9 | 10
CC1(c2ccccc2)CC(C)(C)N(C(N)=O)c2ccccc21 (configuration not stated) | 2 | 10 | 10 | 5 | 40 | 5 | / | / | / | /
COC(=O)c1cc2c(c3c4cc(F)ccc4n(S(=O)(=O)c4ccc(OC)cc4)c13)C(=O)N(Cc1ccccc1OC)C2 | / | 2 | 3 | / | / | / | / | / | / | /
CN1CCN(C(CNC(=O)C(=O)Nc2ccc3c(c2)OCCO3)c2ccc(F)cc2)CC1 (configuration not stated) | -1 | 2 | -6 | -1 | -5 | -5 | / | / | / | /
CC(OC(=O)COc1ccc(Nc2ccccc2)cc1)C(=O)N(C)c1ccccc1 (configuration not stated) | -2 | 5 | 73* | -5 | -1 | -9 | 30* | 43 | 8 | 2
O=S1(=O)c2ccc(Br)cc2OC[C@H](c2ccccc2)N1Cc1ccccc1 | / | 1 | -3 | / | / | / | / | / | / | /
COc1cc([N+](=O)[O-])ccc1NC(=O)COC(=O)c1n[nH]c2ccccc12 | 1 | 10 | 4 | 3 | 1 | -5 | / | / | / | /
C=CC[C@@H](CC(=O)OC(C)(C)C)C(=O)OC[C@H]1CCCN1C(=O)[C@@H](CC=C)CC(=O)N[C@H](CO)Cc1ccccc1 | 0 | 17 | 61* | 5 | 3 | 5 | 36* | 43 | 8 | 7
O=C(CCNC(=O)c1ccc([N+](=O)[O-])cc1)Nc1ccc(Cl)c(S(=O)(=O)N2CCOCC2)c1 | -1 | 0 | 102* | 4 | -6 | 1 | -3 | -12 | 3 | 3
COc1ccc(NC(=O)c2cc(-c3cc(Cl)ccc3C)n[nH]2)c(OC)c1 | -1 | 1 | 48 | 6 | / | 4 | / | / | / | /
Cc1cccc2sc(NNC(=O)c3cc(-c4cccs4)nc4ccccc34)nc12 | -2 | 16 | 68* | 9 | 17 | 9 | 51* | 54* | 15* | 11
O=C(O)CC(c1ccc(C(F)(F)F)cc1)N1Cc2ccccc2C1=O (configuration not stated) | 0 | 0 | 3 | 14 | -3 | 6 | / | / | / | /
C[C@@H]1CN([C@H](C)CO)C(=O)c2cc(NC(=O)Nc3ccccc3)ccc2O[C@@H](C)CCCCO[C@H]1CN(C)S(C)(=O)=O | / | 4 | -14 | / | / | / | / | / | / | /
Cc1ccccc1CN1CCc2c(OCC(=O)N3CCCc4ccccc43)cccc2C1=O | -2 | 12 | 72* | 5 | 10 | -2 | 41* | 54* | 11 | 8
COc1cc(-c2cc(C(=O)OCC(=O)NC3CC3)c3ccccc3n2)cc(OC)c1OC | -1 | 13 | 68* | 13 | 16 | 3 | 27* | 41 | 8 | 10
Cc1ccc(NS(=O)(=O)c2c(C)nc3sccn3c2=O)cc1C | 0 | 6 | -29 | 6 | 7 | 1 | / | / | / | /
C[C@H](NC(=O)c1nc[nH]c1C(=O)N[C@@H](C)C(=O)OCc1ccccc1)C(=O)OCc1ccccc1 | 3 | 6 | 58* | 5 | 1 | 11 | 20 | 36 | 2 | 0
COc1cccc(/C=N/NC(=O)c2nc(-c3ccccc3)cc(-c3ccccc3)n2)c1 | -2 | 8 | 10 | 9 | 6 | -5 | / | / | / | /
Cc1ccc(-c2nn(-c3cccc(F)c3)cc2CNCc2cccnc2)o1 | 1 | 9 | 66* | 6 | -13 | 2 | 31* | 43 | 7 | 11
CCN(CC)c1ncnc2scc(C3COc4ccccc4O3)c12 (configuration not stated) | -1 | 7 | 53* | 5 | -19 | -8 | 8 | 36 | 3 | 9
SMILES | MC4R ag barr | TAAR1 ag | TAAR1 antag | MC4R antag cAMP | Beta2AR agonist | HTR2A ag | nonsel antag count | TAAR1 ant conf | Ga16 ag counter | TAAR1 ag count
Cc1ccc(C2NC(=O)c3n[nH]c(C)c32)cc1 (configuration not stated) | / | 0 | -16 | / | / | / | / | / | / | /
CC(=O)Nc1ccc(N=Nc2ccccc2)cc1[N+](=O)[O-] | -1 | -1 | 6 | -15 | / | 3 | / | / | / | /
C[C@H](NC(=O)c1nc[nH]c1C(=O)NCc1ccc(CNC(=O)OC(C)(C)C)cc1)c1ccccc1 | -1 | 36 | 68* | 7 | 0 | 0 | 38* | 42 | 10 | 17
O=C(/C=C/c1ccc2c(c1)OCCO2)N1CCN(c2ccc(F)cc2)CC1 | -1 | -3 | 0 | 2 | -6 | 7 | / | / | / | /
c1ccc(COc2cccc(-c3cc4nc(NCCc5ccncc5)ccn4n3)c2)cc1 | 1 | 12 | 71* | 13 | / | 1 | 38* | 51* | 9 | 17
O=C(NCC1CCCO1)c1cn(Cc2ccccc2Cl)nc1-c1ccccc1 (configuration not stated) | -3 | 1 | -13 | 19 | -9 | 2 | / | / | / | /
COc1ccccc1CNC(=O)c1cc(-c2ccccc2)nn1CC1CC(c2cccnc2)=NO1 (configuration not stated) | 3 | 14 | 53* | 10 | 1 | 4 | 20 | 47 | 9 | 11
